Test results taken from ChEMBL document CHEMBL1149782, “Synthesis and antifungal activity of some new 3-hydroxy-2-(1-phenyl-3-aryl-4-pyrazolyl) chromones” (2008).

How the values were obtained:
Type in all cases: functional
Fusarium oxysporum [1] = test: Antifungal activity against Fusarium oxysporum at 100 ppm after 96 hrs
How it was run: (§1)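 Poisoned-food assay on potato dextrose agar (200 g potato per litre, boiled and filtered) with compound mixed into sterilized medium at final 100, 500 or 1000 ppm. Plates were centre-inoculated with mycelial discs from 7-day PDA cultures and incubated at 28 ± 1 °C. Colony diameter was measured at two right angles after 96 h. Inhibition = (C − T) × 100/C against compound-free control, mean of three replicates ± SD, two-way ANOVA.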

Alternaria alternata [2] = test: Antifungal activity against Alternaria alternata at 500 ppm after 96 hrs; how it was run: as §1
Helminthosporium [3] = test: Antifungal activity against Helminthosporium species at 1000 ppm after 96 hrs; how it was run: as §1
Alternaria alternata [4] = test: Antifungal activity against Alternaria alternata at 1000 ppm after 96 hrs; how it was run: as §1
Helminthosporium [5] = test: Antifungal activity against Helminthosporium species at 100 ppm after 96 hrs; how it was run: as §1
Helminthosporium [6] = test: Antifungal activity against Helminthosporium species at 500 ppm after 96 hrs; how it was run: as §1
Fusarium oxysporum [7] = test: Antifungal activity against Fusarium oxysporum at 500 ppm after 96 hrs; how it was run: as §1
Alternaria alternata [8] = test: Antifungal activity against Alternaria alternata at 100 ppm after 96 hrs; how it was run: as §1
Fusarium oxysporum [9] = test: Antifungal activity against Fusarium oxysporum at 1000 ppm after 96 hrs; how it was run: as §1

Row | Structure (SMILES) | inhibition at 100 ppm (Fusarium oxysporum [1]) | inhibition at 500 ppm (Alternaria alternata [2]) | inhibition at 1000 ppm (Helminthosporium [3]) | inhibition at 1000 ppm (Alternaria alternata [4]) | inhibition at 100 ppm (Helminthosporium [5]) | inhibition at 500 ppm (Helminthosporium [6]) | inhibition at 500 ppm (Fusarium oxysporum [7]) | inhibition at 100 ppm (Alternaria alternata [8]) | inhibition at 1000 ppm (Fusarium oxysporum [9])
1 | O=c1c(O)c(-c2cn(-c3ccccc3)nc2-c2ccc([N+](=O)[O-])cc2)oc2ccccc12 | 8.57% | 16.1% | 14.4% | 16.1% | 1.31% | 1.31% | 11.4% | 0% | 14.2%
2 | COc1ccc(-c2nn(-c3ccccc3)cc2-c2oc3ccccc3c(=O)c2O)cc1 | 55.5% | 75.4% | 77.6% | 77.3% | 59.7% | 59.7% | 55.3% | 73.5% | 64.2%
3 | O=c1c(O)c(-c2cn(-c3ccccc3)nc2-c2ccc(Br)cc2)oc2ccccc12 | 34.2% | 29% | 39.2% | 34.5% | 39% | 39.2% | 35.7% | 25.4% | 41.4%
4 | O=c1c(O)c(-c2cn(-c3ccccc3)nc2-c2ccc(Cl)cc2)oc2ccccc12 | 0% | 38.2% | 21.4% | 38.2% | 0% | 1.19% | 0% | 0% | 0%
5 | O=c1c(O)c(-c2cn(-c3ccccc3)nc2-c2ccccc2)oc2ccccc12 | 33.9% | 41.5% | 71.2% | 52.8% | 31% | 50.5% | 39.2% | 15% | 51.7%
6 | O=c1c(O)c(-c2cn(-c3ccccc3)nc2-c2ccc(F)cc2)oc2ccccc12 | 8.9% | 43.3% | 58.6% | 50.9% | 12.3% | 28.7% | 8.9% | 30.1% | 16%
7 | Cc1ccc(-c2nn(-c3ccccc3)cc2-c2oc3ccccc3c(=O)c2O)cc1 | 50% | 61.8% | 76.1% | 61.8% | 73.8% | 73.8% | 51.4% | 60% | 55.7%
8 | C[C@@H]1C[C@@H]([C@H](O)CC2CC(=O)NC(=O)C2)C(=O)[C@@H](C)C1 [CYCLOHEXIMIDE] | 39.2% | 45.5% | 50% | 50.6% | 38.5% | 41.5% | 43.4% | 40.2% | 50.2%
